Measurements reported in ChEMBL document CHEMBL2424657, “Identification of the KDM2/7 histone lysine demethylase subfamily inhibitor and its antiproliferative activity” (J Med Chem, 2013).

Legend:
[1] = target: Lysine-specific demethylase 5A (Homo sapiens, UniProt P29375); assay: Inhibition of KDM5A (unknown origin) using H3K4me3 peptide and 2-oxoglutarate as substrate after 1 hr by FDH-coupled assay
Method in brief: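 Run as the FDH-coupled KDM4C format, with compounds in DMSO and activity relative to a DMSO control. KDM4A was used at 0.37 mg/mL final with H3K9me3 peptide. KDM5A was used at 0.64 mg/mL final with H3K4me3 peptide. Values are means of two experiments.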

[2] = tested on: HeLa; assay: Growth inhibition of human HeLa cells after 48 hrs by MTT assay; assay type: functional
Method in brief: (§1)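 Cells were seeded at 5000/well in RPMI 1640 with 10% FBS and allowed to attach overnight, then exposed for 48 h at 37 °C in 5% CO2. MTT was added for 3 h, and the dye was solubilized in HCl–2-propanol and read at 560 nm (reference 750 nm).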

[3] = target: T1, Lysine-specific demethylase 2A (Homo sapiens, UniProt Q9Y2K7); assay: Inhibition of KDM2A (unknown origin)
T1 sequence (Q9Y2K7 whole entry): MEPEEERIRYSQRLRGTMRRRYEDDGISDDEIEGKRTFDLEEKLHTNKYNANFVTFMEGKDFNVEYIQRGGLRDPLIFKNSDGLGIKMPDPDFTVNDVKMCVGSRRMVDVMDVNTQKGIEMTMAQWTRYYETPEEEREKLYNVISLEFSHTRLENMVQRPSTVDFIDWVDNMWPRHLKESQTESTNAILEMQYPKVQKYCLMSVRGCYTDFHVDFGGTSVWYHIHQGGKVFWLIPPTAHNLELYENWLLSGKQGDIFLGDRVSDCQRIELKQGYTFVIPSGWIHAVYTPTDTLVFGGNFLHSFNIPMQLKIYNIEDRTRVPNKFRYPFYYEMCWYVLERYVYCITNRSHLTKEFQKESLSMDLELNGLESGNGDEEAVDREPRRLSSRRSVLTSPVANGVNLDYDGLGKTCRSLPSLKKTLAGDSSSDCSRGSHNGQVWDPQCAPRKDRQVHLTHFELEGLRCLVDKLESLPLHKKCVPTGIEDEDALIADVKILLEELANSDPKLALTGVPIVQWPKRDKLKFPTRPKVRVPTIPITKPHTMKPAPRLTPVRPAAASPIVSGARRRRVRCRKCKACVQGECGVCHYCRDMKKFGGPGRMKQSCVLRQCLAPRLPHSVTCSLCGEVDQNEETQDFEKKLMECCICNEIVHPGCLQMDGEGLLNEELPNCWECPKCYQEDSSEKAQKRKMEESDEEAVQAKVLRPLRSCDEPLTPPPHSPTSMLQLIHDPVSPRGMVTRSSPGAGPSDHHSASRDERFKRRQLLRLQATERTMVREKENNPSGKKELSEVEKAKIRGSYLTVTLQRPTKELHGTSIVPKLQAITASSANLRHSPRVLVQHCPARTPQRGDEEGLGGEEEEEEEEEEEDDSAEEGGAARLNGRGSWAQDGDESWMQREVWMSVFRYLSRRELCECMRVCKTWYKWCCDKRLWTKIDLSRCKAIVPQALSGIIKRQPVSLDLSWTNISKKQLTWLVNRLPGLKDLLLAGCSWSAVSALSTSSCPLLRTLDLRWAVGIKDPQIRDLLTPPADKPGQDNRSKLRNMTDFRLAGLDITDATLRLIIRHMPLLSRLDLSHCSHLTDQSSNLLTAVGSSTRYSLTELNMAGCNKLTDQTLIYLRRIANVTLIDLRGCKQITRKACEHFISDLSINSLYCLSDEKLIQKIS

[4] = target: T2, Lysine-specific demethylase 7A (Homo sapiens, UniProt Q6ZMT4); assay: Inhibition of KDM7A (unknown origin) using K27me2 peptide as substrate by MALDI assay
T2 sequence (Q6ZMT4 whole entry): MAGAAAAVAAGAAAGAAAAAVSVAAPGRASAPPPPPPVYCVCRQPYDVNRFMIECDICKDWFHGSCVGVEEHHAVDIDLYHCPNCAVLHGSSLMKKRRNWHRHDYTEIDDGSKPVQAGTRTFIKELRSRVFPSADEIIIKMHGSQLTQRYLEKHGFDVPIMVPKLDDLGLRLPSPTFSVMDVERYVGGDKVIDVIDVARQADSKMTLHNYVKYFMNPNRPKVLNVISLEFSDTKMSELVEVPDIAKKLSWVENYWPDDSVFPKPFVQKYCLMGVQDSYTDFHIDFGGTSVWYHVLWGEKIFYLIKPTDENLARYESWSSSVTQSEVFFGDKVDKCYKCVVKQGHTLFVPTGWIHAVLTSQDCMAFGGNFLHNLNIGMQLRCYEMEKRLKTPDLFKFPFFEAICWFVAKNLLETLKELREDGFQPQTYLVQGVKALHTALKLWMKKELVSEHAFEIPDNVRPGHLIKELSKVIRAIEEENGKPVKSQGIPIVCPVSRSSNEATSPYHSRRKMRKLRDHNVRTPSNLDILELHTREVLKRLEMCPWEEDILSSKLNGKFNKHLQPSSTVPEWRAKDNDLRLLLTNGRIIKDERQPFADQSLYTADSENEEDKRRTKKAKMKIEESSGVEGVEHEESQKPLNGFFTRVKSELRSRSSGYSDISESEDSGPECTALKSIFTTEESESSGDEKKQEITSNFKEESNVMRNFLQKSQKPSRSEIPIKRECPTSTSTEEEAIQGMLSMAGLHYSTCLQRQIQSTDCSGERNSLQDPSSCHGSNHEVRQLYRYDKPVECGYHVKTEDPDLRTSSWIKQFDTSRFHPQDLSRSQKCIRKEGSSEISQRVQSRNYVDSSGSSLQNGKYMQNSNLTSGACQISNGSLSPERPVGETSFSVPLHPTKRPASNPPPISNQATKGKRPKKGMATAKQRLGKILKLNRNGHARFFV

[5] = target: Histone lysine demethylase PHF8 (Homo sapiens, UniProt Q9UPP1); assay: Inhibition of KDM7B (unknown origin) using H3K4me3K9me2 and 2-oxoglutarate as substrate after 1 hr by matrix-assisted laser desorption ionization time of flight mass spectrometry
Method in brief: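 Enzyme (0.5 mg/mL) was reacted with 5 μM H3K4me3K9me2 peptide, 0.5 mM 2-oxoglutarate, 20 μM Fe(II), 20 μM ZnCl2, 0.5 mM ascorbate, 150 mM KCl, glutathione and DTT in 10 mM Tris-HCl pH 8.0 for 1 h at 37 °C. Inhibition was calculated from the remaining H3K9me2, and IC50 was taken as the concentration halving H3K9me2 removal. Values are means of two experiments.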

[6] = Growth inhibition of human KYSE-150 cells after 48 hrs by MTT assay; assay type: functional; settings: KYSE-150, 48 h; method in brief: as §1

Sequence of Lysine-specific demethylase 5A (P29375 whole entry): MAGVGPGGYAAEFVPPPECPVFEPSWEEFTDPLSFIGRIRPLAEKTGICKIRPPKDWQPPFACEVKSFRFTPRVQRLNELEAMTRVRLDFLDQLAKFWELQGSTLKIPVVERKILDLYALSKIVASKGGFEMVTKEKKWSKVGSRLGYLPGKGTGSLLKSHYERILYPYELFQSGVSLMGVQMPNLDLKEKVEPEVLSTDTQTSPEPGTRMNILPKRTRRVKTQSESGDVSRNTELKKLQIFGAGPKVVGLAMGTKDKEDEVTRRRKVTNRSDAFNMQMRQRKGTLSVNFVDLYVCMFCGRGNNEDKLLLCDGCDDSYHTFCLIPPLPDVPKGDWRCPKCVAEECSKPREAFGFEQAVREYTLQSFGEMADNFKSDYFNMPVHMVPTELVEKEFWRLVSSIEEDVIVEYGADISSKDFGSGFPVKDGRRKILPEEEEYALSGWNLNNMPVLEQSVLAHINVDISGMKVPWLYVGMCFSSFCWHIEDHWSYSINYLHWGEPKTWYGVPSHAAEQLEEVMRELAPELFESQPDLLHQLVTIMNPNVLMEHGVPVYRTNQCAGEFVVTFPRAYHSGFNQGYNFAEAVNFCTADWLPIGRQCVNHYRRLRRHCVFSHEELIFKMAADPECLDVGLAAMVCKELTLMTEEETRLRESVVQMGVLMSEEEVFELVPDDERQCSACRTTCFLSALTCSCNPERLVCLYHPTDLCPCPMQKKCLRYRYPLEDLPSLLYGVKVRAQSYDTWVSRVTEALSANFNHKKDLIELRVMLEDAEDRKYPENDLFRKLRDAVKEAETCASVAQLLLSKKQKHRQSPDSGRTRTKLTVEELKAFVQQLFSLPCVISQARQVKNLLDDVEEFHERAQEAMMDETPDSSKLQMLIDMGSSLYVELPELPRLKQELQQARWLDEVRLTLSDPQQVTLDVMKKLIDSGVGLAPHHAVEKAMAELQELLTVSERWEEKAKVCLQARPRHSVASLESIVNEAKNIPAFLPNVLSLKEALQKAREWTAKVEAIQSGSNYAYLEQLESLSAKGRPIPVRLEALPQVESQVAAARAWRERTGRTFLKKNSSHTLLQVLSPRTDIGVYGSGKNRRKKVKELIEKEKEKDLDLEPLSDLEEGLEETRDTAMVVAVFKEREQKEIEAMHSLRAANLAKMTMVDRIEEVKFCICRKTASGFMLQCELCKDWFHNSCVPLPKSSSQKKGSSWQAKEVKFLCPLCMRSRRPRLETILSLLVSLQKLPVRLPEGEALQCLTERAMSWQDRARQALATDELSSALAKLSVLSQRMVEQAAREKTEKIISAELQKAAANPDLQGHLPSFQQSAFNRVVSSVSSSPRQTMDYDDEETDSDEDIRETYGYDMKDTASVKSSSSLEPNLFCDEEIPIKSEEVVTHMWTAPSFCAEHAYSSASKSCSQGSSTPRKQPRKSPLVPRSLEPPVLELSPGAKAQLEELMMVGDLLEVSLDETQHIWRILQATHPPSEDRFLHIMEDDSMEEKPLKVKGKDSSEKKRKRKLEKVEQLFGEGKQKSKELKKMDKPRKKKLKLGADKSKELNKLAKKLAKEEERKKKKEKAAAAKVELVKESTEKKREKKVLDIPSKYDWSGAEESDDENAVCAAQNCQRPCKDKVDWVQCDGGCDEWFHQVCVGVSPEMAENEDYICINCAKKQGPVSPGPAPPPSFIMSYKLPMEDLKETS
Sequence of Histone lysine demethylase PHF8 (Q9UPP1 whole entry): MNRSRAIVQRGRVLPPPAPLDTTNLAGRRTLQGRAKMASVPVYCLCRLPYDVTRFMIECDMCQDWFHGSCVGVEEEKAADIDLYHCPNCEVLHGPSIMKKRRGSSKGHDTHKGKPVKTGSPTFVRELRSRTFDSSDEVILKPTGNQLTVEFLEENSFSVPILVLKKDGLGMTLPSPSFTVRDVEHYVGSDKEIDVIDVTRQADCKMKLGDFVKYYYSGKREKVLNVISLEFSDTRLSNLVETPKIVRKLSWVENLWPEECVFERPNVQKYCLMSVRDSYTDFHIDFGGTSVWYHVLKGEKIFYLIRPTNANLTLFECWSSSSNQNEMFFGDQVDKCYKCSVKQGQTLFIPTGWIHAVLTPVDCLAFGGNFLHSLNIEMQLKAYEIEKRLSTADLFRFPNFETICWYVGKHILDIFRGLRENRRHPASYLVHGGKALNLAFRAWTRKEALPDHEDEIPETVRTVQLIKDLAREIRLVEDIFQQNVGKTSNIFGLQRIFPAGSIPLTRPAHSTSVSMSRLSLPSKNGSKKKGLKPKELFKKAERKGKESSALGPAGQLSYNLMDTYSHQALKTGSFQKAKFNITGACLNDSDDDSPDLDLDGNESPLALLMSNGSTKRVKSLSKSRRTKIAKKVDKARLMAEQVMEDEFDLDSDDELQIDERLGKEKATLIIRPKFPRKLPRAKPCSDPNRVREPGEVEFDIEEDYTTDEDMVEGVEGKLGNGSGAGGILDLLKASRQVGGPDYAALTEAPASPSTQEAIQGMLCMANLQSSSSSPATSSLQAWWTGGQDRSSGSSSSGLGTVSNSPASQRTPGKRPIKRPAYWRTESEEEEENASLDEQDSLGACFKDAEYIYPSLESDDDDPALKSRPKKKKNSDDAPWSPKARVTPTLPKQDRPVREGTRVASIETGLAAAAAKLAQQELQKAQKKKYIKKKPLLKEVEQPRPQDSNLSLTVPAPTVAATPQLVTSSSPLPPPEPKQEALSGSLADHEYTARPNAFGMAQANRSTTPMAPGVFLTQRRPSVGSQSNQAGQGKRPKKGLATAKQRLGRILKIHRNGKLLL

IC50 [1] [µM] | GI50 [2] [µM] | IC50 [3] [µM] | IC50 [4] [µM] | IC50 [5] [µM] | Structure (SMILES) | GI50 [6] [µM]
13 | > 470 | 0.2 | 1.6 | 19 | CN(C)CCCCCCCCC(=O)N(O)CCC(=O)O | > 470
55 | 40 | 6.8 | 0.2 | 1.2 | O=C(O)CCN(O)C(=O)CCCCCCCCC1CC1 | 16
